# According to ChEMBL document CHEMBL1153527, “Discovery of a novel series of quinolone and naphthyridine derivatives as potential topoisomerase I inhibitors by scaffold modification” (J Med Chem, 2009):
# pIC50: −log10 of the molar value.
# Key:
# [1] = tested on: KB; assay: Cytotoxicity against human KB cells after 48 hrs by MTT assay; assay type: functional, cell-based
# [2] = tested on: Bel-7402; assay: Cytotoxicity against human Bel7402 cells after 48 hrs by MTT assay; assay type: functional, cell-based; settings: Bel-7402, 48 h
# [3] = tested on: A2780; assay: Cytotoxicity against human A2780 cells after 48 hrs by MTT assay; assay type: functional, cell-based; settings: A2780, 48 h
# [4] = tested on: U-937; assay: Cytotoxicity against human U937 cells expressing p53 mutant after 48 hrs by SRB assay; assay type: functional, cell-based; settings: U-937, 48 h
# [5] = Cytotoxicity against estrogen receptor-negative human […] cells expressing p53 mutant after 48 hrs by SRB assay; assay type: functional, cell-based
# Summary of the method: (§1)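 Cell lines came from CCRC, Taiwan. Cells were seeded at about 5 × 10^3 per well and left overnight. They were then given serum-free medium containing 0-10 μM compound (0.08-10 μM serial dilutions) for 48 h at 37 °C. Cells were fixed with TCA (10% final), stained with SRB (0.4% final), and the dye was dissolved in 10 mM Tris with A515 read. IC50 was taken from a fitted log concentration-response curve.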
# [6] = tested on: A549; assay: Cytotoxicity against human A549 cells expressing wild type p53 after 48 hrs by SRB assay; assay type: functional, cell-based; settings: A549, 48 h; summary of the method: as §1
# [7] = tested on: THP-1; assay: Cytotoxicity against human THP1 cells expressing p53 mutant after 48 hrs by SRB assay; assay type: functional, cell-based; settings: THP-1, 48 h
# [8] = tested on: HeLa; assay: Cytotoxicity against p53-deficient human HeLa cells after 48 hrs by SRB assay; assay type: functional, cell-based; summary of the method: as §1
# [9] = tested on: AGS; assay: Cytotoxicity against human AGS cells expressing wild type p53 after 48 hrs by SRB assay; assay type: functional, cell-based; summary of the method: as §1
# [10] = tested on: HepG2; assay: Cytotoxicity against human HepG2 cells expressing wild type p53 after 48 hrs by SRB assay; assay type: functional, cell-based; settings: HepG2, 48 h; summary of the method: as §1
# [11] = tested on: MCF7; assay: Cytotoxicity against estrogen receptor-positive human MCF7 cells expressing wild type p53 after 48 hrs by SRB assay; assay type: functional, cell-based; settings: MCF7, 48 h; summary of the method: as §1
# [12] = tested on: PC-3; assay: Cytotoxicity against p53-deficient human PC3 cells after 48 hrs by SRB assay; assay type: functional, cell-based; settings: PC-3, 48 h; summary of the method: as §1
# [13] = tested on: K562; assay: Cytotoxicity against p53-deficient human K562 cells after 48 hrs by SRB assay; assay type: functional, cell-based; settings: K562, 48 h
# [14] = Cytotoxicity against p53-deficient human Hep3B cells after 48 hrs by SRB assay; assay type: functional, cell-based, Hep 3B2; summary of the method: as §1
# [15] = tested on: HT-29; assay: Cytotoxicity against human HT-29 cells expressing p53 mutant after 48 hrs by SRB assay; assay type: functional, cell-based; settings: HT-29, 48 h; summary of the method: as §1
structure (smiles),measurement,setting,value
CCn1cc(-c2nc3ccccc3o2)c(=O)c2cc(F)c(N3CCNC(C)C3)c(F)c21 (stereo not drawn),pIC50,[1],4.72
same,pIC50,[2],5.24
same,pIC50,[3],4.08
CCn1cc(-c2nc3ccc(Cl)cc3[nH]2)c(=O)c2cc(F)c(N3CCNCC3)nc21,pIC50,[1],4.99
same,pIC50,[2],4.67
same,pIC50,[3],5.20
CCn1cc(-c2nc3ccc([N+](=O)[O-])cc3[nH]2)c(=O)c2cc(F)c(N3CCNCC3)nc21,pIC50,[1],4.65
same,pIC50,[2],4.97
same,pIC50,[3],4.91
CCn1cc(-c2nc3ccc([N+](=O)[O-])cc3s2)c(=O)c2cc(F)c(N3CCNCC3)nc21,pIC50,[1],3.75
same,pIC50,[2],4.61
same,pIC50,[3],3.70
CCn1cc(-c2nc3ccccc3o2)c(=O)c2cc(F)c(Cl)cc21,pIC50,[1],4.99
same,pIC50,[2],4.54
same,pIC50,[3],4.11
CCn1cc(-c2nc3ccc([N+](=O)[O-])cc3[nH]2)c(=O)c2cc(F)c(N3CCNC(C)C3)c(F)c21 (stereo not drawn),pIC50,[4],< 5.00
same,GI50,[5],1.8 µM
same,pIC50,[5],5.26
same,GI50,[6],0.6 µM
same,pIC50,[6],5.62
same,pIC50,[7],5.11
same,GI50,[8],1.4 µM
same,pIC50,[8],5.62
same,GI50,[9],2.6 µM
same,pIC50,[9],5.09
same,pIC50,[1],5.64
same,GI50,[10],1.5 µM
same,pIC50,[10],5.38
same,GI50,[11],2.6 µM
same,pIC50,[11],5.31
same,GI50,[12],7.9 µM
same,pIC50,[12],5.02
same,pIC50,[13],5.33
same,pIC50,[2],5.96
same,pIC50,[3],5.64
same,GI50,[14],1.6 µM
same,pIC50,[14],5.26
same,GI50,[15],4.2 µM
same,pIC50,[15],5.12
CCn1cc(-c2nc3ccc([N+](=O)[O-])cc3o2)c(=O)c2cc(F)c(Cl)cc21,pIC50,[1],6.30
same,pIC50,[2],5.74
CCn1cc(-c2nc3ccc([N+](=O)[O-])cc3o2)c(=O)c2cc(F)c(N3CCNCC3)nc21,pIC50,[4],< 5.00
same,GI50,[5],> 10 µM
same,pIC50,[5],< 5.00
same,GI50,[6],2.1 µM
same,pIC50,[6],5.14
same,pIC50,[7],< 5.00
same,GI50,[8],> 10 µM
same,pIC50,[8],< 5.00
same,GI50,[9],2.3 µM
same,pIC50,[9],5.36
same,pIC50,[1],5.74
same,GI50,[10],> 10 µM
same,pIC50,[10],< 5.00
same,GI50,[11],> 10 µM
same,pIC50,[11],< 5.00
same,GI50,[12],5.8 µM
same,pIC50,[12],5.01
same,pIC50,[13],< 5.00
same,pIC50,[2],5.52
same,GI50,[14],> 10 µM
same,pIC50,[14],< 5.00
same,GI50,[15],> 10 µM
same,pIC50,[15],< 5.00
CC[C@@]1(O)C(=O)OCc2c1cc1n(c2=O)Cc2cc3cc(O)ccc3nc2-1 [HYDROXYCAMPTOTHECIN],pIC50,[1],6.22
same,pIC50,[2],6.70
same,pIC50,[3],6.15
CCn1cc(-c2nc3ccccc3o2)c(=O)c2cc(F)c(N3CCN(C)CC3)cc21,pIC50,[1],4.06
same,pIC50,[2],5.70
same,pIC50,[3],6.15
CCn1cc(-c2nc3ccccc3[nH]2)c(=O)c2cc(F)c(N3CCNC(C)C3)c(F)c21 (stereo not drawn),pIC50,[1],4.72
same,pIC50,[2],4.52
same,pIC50,[3],4.94
CCn1cc(-c2nc3ccccc3s2)c(=O)c2cc(F)c(N3CCNCC3)cc21,pIC50,[1],4.54
same,pIC50,[2],4.61
same,pIC50,[3],4.95
CCn1cc(-c2nc3ccccc3s2)c(=O)c2cc(F)c(N3CCNC(C)C3)c(F)c21 (stereo not drawn),pIC50,[1],4.61
same,pIC50,[2],4.82
same,pIC50,[3],5.01
CCn1cc(-c2nc3ccccc3[nH]2)c(=O)c2cc(F)c(N3CCNCC3)nc21,pIC50,[4],< 5.00
same,GI50,[5],3.3 µM
same,pIC50,[5],5.00
same,GI50,[6],4.9 µM
same,pIC50,[6],5.11
same,pIC50,[7],< 5.00
same,GI50,[8],6.4 µM
same,pIC50,[8],5.00
same,GI50,[9],2.1 µM
same,pIC50,[9],5.18
same,pIC50,[1],5.70
same,GI50,[10],6.8 µM
same,pIC50,[10],5.04
same,GI50,[11],8.3 µM
same,pIC50,[11],5.02
same,GI50,[12],> 10 µM
same,pIC50,[12],< 5.00
same,pIC50,[13],5.04
same,pIC50,[2],5.39
same,pIC50,[3],5.32
same,GI50,[14],3.7 µM
same,pIC50,[14],5.11
same,GI50,[15],> 10 µM
same,pIC50,[15],< 5.00
